For test [1], the target named is T1, Macrophage migration inhibitory factor (Homo sapiens) (UniProt P14174).
T1 sequence (whole entry): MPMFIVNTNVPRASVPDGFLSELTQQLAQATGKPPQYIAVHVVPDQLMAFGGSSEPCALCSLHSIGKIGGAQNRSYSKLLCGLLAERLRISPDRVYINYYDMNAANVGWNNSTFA
Briefly: Inhibitory activity against macrophage migration inhibitory factor tautomerase (MIF) at a concentration of 0.02 mM. A digest of the protocol:
(§1)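 Recombinant human MIF expressed in E. coli. The substrate is L-dopachrome methyl ester, generated by oxidizing 10 mM precursor stocks in 10 mM sodium phosphate, pH 6.0, with sodium periodate for 10 min, then quenching with methionine. Final substrate is 0.5 mM, with test compound at the stated concentration. The reaction starts on adding MIF from a 20 mg/mL stock. Percent inhibition is taken from the absorbance decrease at 475 nm over 1 min.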

Test [2] deals with T1, Macrophage migration inhibitory factor (Homo sapiens). Briefly: Inhibitory activity against macrophage migration inhibitory factor tautomerase (MIF) at a concentration of 0.125 mM. In short, it runs like this:
as §1

For test [3] the target is unchanged. Briefly: Inhibitory activity against macrophage migration inhibitory factor tautomerase (MIF) at a concentration of 0.25 mM. In short, it runs like this:
as §1

The target is the same in test [4]. Briefly: Inhibitory activity against macrophage migration inhibitory factor tautomerase (MIF) at a concentration of 0.5 mM. In short, it runs like this:
as §1

Test [5] shares this target. Briefly: Inhibitory activity against macrophage migration inhibitory factor tautomerase (MIF) at a concentration of 0.06 mM. In short, it runs like this: as §1

For `C[N+]1=C2C=C(O)C(=O)C=C2C(O)C1` (stereo not drawn), the inhibition is 21% in test [1], 54% in test [2], 79% in test [3] and 98% in test [4].

Take `COC(=O)C1(C)CC2=CC(=O)C(O)=CC2=N1` (racemic): the inhibition in test [4] was 34%.

Regarding `CC1(C(=O)O)CC2=CC(=O)C(O)=CC2=N1` (racemic), in test [4], the inhibition was determined as 35%.

For the compound `CC1N=C2C=C(O)C(=O)C=C2C1O` (stereo not drawn), the inhibition in test [2] stood at 54%; in test [3], 88%; in test [5], 22%; in test [4] it was 92%.

The compound `CCCC(C(N)=O)C1=CC(O)C(O)=CC1` (stereo not drawn) gave an inhibition in test [4] of 0%.

As to `COC(=O)[C@]1(C)CC2=CC(=O)C(O)=CC2=N1`, the inhibition in test [4] came out at 45%.

With `CCOC(=O)/C=C/C1=CC(O)C(O)=CC1` (stereo not drawn), the inhibition in test [4] amounted to 0%.

In the case of `C[C@@]1(C(=O)O)CC2=CC(=O)C(O)=CC2=N1`, in test [4], the inhibition was found to be 29%.

For `O=C1C=C2C(=NC(C(=O)O)C2O)C=C1O` (stereo not drawn), the inhibition in test [2] stood at 41%; in test [3], 98%; in test [5] it was 9%; in test [4], 100%.

Usually inhibition stands for the change of the read-out against control, counted positive when it falls. Read a low inhibition as a response near the control.

For the origin of these results see ChEMBL document CHEMBL1131879, “Inhibition of macrophage migration inhibitory factor (MIF) tautomerase activity by dopachrome analogs” (Bioorg Med Chem Lett, 1999).
